The results in this text go back to article PMC3037477 (Investigational New Drugs, 2009).

Data set [1] in a line: HPLC analysis of extracellular cleavage of prodrugs to nucleosides in the medium. The class given is in vitro ADME. The settings on record: after 24 h incubation with 100 µM prodrug. The gist of the method:
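Cells were exposed to prodrug for 24 h. Medium above the cells was sampled after centrifugation, deproteinized with TCA and neutralized, then analysed by HPLC-UV for parent drug, FdUrd and ETC. Means of 3–5 independent experiments ± SEM.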

The subject of data set [2] is HT-29 xenograft. The data set can be described thus: In vivo antitumor effect in human HT-29 xenograft model. More on the design: species or system NMRI:nu/nu female mice. As to conditions: or., 40 mg/kg/inj. The gist of the method: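 5-FU-resistant human HT-29 colon carcinoma cells were implanted subcutaneously in female nude mice. Dosing began at palpable tumour size on a q4dx3 schedule. Tumour volumes of treated mice (T) were compared with PBS-treated controls (C). Animals were killed once tumours exceeded 1 cm3.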

A short description of data set [3]: In vivo toxicity in HT-29 xenograft mice. Also on record: species or system NMRI:nu/nu female mice. As to conditions: i.v. and oral treatment.
Data set [4] is described as follows: LC-MS/MS detection of ETC and ETC-nucleotides in tumor and liver tissue. It is filed as in vivo, NMRI:nu/nu female mice. As to conditions: 2 h after administration. The essentials: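 Subcutaneous HT-29 xenografts were grown in female NMRI nude mice. Tumour and liver were taken 2 h after prodrug administration. ETC and its nucleotides were quantified by LC-MS/MS in MRM mode (transition 268.2/112.2).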

For data set [5], the target named is thymidylate synthase (TS) in intact FM3A/0 cells (Mus musculus, UniProt P07607). The data set can be described thus: TS in situ activity assay. It is filed as cell-based, murine. The settings on record: 24 h exposure to 0.5 µM.
thymidylate synthase (TS) in intact FM3A/0 cells, sequence (P07607 whole entry): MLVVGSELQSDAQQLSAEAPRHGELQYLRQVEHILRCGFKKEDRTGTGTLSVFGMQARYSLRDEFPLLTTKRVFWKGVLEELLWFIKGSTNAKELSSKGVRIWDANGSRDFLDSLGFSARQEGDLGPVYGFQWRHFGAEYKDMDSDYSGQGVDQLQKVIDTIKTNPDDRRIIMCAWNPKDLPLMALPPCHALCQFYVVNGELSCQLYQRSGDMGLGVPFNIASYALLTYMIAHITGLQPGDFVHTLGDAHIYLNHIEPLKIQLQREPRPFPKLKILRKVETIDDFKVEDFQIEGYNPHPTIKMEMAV

`C#C[C@@]1(O)[C@@H](COP(=O)(O)OC[C@H]2O[C@@H](n3cc(F)c(=O)[nH]c3=O)C[C@@H]2O)O[C@@H](n2ccc(N)nc2=O)[C@@H]1O` [ETC-FdUrd, 3′-C-Ethynylcytidylyl-(5′➔5′)-5-fluoro-2′-deoxyuridine]: the “parent drug still present in the medium” value in data set [1] is listed as “More than 60%”. Further, the “Evaluation (in vivo activity)” value in data set [2] was “orally active”. Further, in data set [3], the haematological side effects result is on record as “did not result in any haematological side effects”. Besides, the “ETC and ETC-nucleotide accumulation in liver tissue” value in data set [4] is on record as “accumulated in the liver tissue”. The “ETC-nucleoside and ETC-nucleotide accumulation in tumor tissue” value in data set [4] (HT-29 xenograft) is recorded as “accumulated to a high extent in the tumor tissue”.
Consider `O=c1[nH]c(=O)n([C@H]2C[C@H](O)[C@@H](CO)O2)cc1F` [FdUrd, 5-fluoro-2′-deoxyuridine], for which the “inhibition of thymidylate synthase (TS) in situ” value in data set [5] is recorded as “inhibited almost completely”.
